≈ marks a conversion by molar mass, not a printed value.
Columns and labels:
Assay type in all cases: functional
Staphylococcus aureus = assay: Antibacterial activity against Staphylococcus aureus measured every 120 mins for 36 hrs by LB broth two-fold serial dilution method
Outline: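 Panel of 12 laboratory and clinical S. aureus strains with varied drug-susceptibility patterns. Compounds were two-fold serially diluted in LB broth from a maximum of 32 mg/L. Growth was followed by OD600 every 120 min for 36 h. Vancomycin was the positive control, and runs were in duplicate.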

K562 = assay: Anticancer activity against human K562 cells assessed as cell growth inhibition measured after 48 hrs by SRB assay; details: K562, 48 h; for CC50: read-out: LC50 (the source's name)
Outline: (§1)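 NCI-60 five-dose screen at 100, 10, 1.0, 0.1 and 0.01 µM final. Cells in RPMI-1640 with 5% FBS and 2 mM glutamine were seeded 24 h ahead at 37°C, 5% CO2. Compound exposure was 48 h, followed by TCA fixation and SRB staining, read at 515 nm. GI50 is the concentration giving 50% lower net protein increase than control, using time-zero plates.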

MOLT-4 = assay: Anticancer activity against human MOLT4 cells assessed as cell growth inhibition measured after 48 hrs by SRB assay; details: MOLT-4, 48 h; outline: as §1
EKVX = assay: Anticancer activity against human EKVX cells assessed as cell growth inhibition measured after 48 hrs by SRB assay; outline: as §1
NCI-H522 = assay: Anticancer activity against human NCI-H522 cells assessed as cell growth inhibition measured after 48 hrs by SRB assay; details: NCI-H522, 48 h; for CC50: read-out: LC50 (the source's name); outline: as §1
COLO 205 = assay: Anticancer activity against human COLO205 cells assessed as cell growth inhibition measured after 48 hrs by SRB assay; details: COLO 205, 48 h; outline: as §1
HCT-116 = assay: Anticancer activity against human HCT116 cells assessed as cell growth inhibition measured after 48 hrs by SRB assay; details: HCT-116, 48 h; outline: as §1
HCT-15 = assay: Anticancer activity against human HCT15 cells assessed as cell growth inhibition measured after 48 hrs by SRB assay; details: HCT-15, 48 h; outline: as §1
HT-29 = assay: Anticancer activity against human HT-29 cells assessed as cell growth inhibition measured after 48 hrs by SRB assay; details: HT-29, 48 h; outline: as §1
SW-620 = assay: Anticancer activity against human SW620 cells assessed as cell growth inhibition measured after 48 hrs by SRB assay; details: SW-620, 48 h; for CC50: read-out: LC50 (the source's name)
Outline: (§2)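 NCI 60-cell screen, five-dose mode at 100, 10, 1.0, 0.1 and 0.01 µM. Cells grown in RPMI-1640 with 5% FBS and 2 mM L-glutamine, seeded and held 24 h at 37°C, 5% CO2, then exposed for 48 h. Fixed with cold TCA (10% final), stained with 0.4% SRB and read at 515 nm. Time-zero plates were used. GI50 is the concentration giving 50% lower net protein increase than control.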

SF-539 = assay: Anticancer activity against human SF539 cells assessed as cell growth inhibition measured after 48 hrs by SRB assay; details: SF-539, 48 h; for CC50: read-out: LC50 (the source's name); outline: as §2
SNB-19 = assay: Anticancer activity against human SNB19 cells assessed as cell growth inhibition measured after 48 hrs by SRB assay; details: SNB-19, 48 h; outline: as §2
LOX IMVI = assay: Anticancer activity against human LOXIMVI cells assessed as cell growth inhibition measured after 48 hrs by SRB assay; outline: as §1
Malme-3M = assay: Anticancer activity against human MALME-3M cells assessed as cell growth inhibition measured after 48 hrs by SRB assay; outline: as §1
MDA-MB-435 = assay: Anticancer activity against human MDA-MB-435 cells assessed as cell growth inhibition measured after 48 hrs by SRB assay; details: MDA-MB-435, 48 h; outline: as §1
SK-MEL-2 = assay: Anticancer activity against human SK-MEL-2 cells assessed as cell growth inhibition measured after 48 hrs by SRB assay; details: SK-MEL-2, 48 h; for CC50: read-out: LC50 (the source's name); outline: as §2
SK-MEL-28 = assay: Anticancer activity against human SK-MEL-28 cells assessed as cell growth inhibition measured after 48 hrs by SRB assay; details: SK-MEL-28, 48 h; for CC50: read-out: LC50 (the source's name); outline: as §2
SK-MEL-5 = assay: Anticancer activity against human SK-MEL-5 cells assessed as cell growth inhibition measured after 48 hrs by SRB assay; details: SK-MEL-5, 48 h; for CC50: read-out: LC50 (the source's name); outline: as §2
UACC-257 = assay: Anticancer activity against human UACC257 cells assessed as cell growth inhibition measured after 48 hrs by SRB assay; details: UACC-257, 48 h; for CC50: read-out: LC50 (the source's name); outline: as §2
786-0 = assay: Anticancer activity against human 786-O cells assessed as cell growth inhibition measured after 48 hrs by SRB assay; details: 786-0, 48 h; for CC50: read-out: LC50 (the source's name); outline: as §1
SN12C = assay: Anticancer activity against human SN12C cells assessed as cell growth inhibition measured after 48 hrs by SRB assay; outline: as §2
TK-10 = assay: Anticancer activity against human TK10 cells assessed as cell growth inhibition measured after 48 hrs by SRB assay; details: TK-10, 48 h; for CC50: read-out: LC50 (the source's name); outline: as §2
UO-31 = assay: Anticancer activity against human UO31 cells assessed as cell growth inhibition measured after 48 hrs by SRB assay; details: UO-31, 48 h; for CC50: read-out: LC50 (the source's name); outline: as §2
MDA-MB-231 = assay: Anticancer activity against human MDA-MB-231 cells assessed as cell growth inhibition measured after 48 hrs by SRB assay; details: MDA-MB-231, 48 h; outline: as §1
Hs-578T = assay: Anticancer activity against human Hs578T cells assessed as cell growth inhibition measured after 48 hrs by SRB assay; outline: as §1
[1] = system: Mycobacterium tuberculosis; assay: Antitubercular activity against Mycobacterium tuberculosis H37Rv ATCC27294 measured after 2-3 weeks by agar dilution SPOTi assay; details: H37Rv ATCC 27294
Outline: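 Agar dilution SPOTi on Middlebrook 7H10 with 0.5% glycerol and 10% OADC. Final compound levels 50, 20, 10, 5, 2 mg/L, added from DMSO dilutions. 2 µL of a 10^6 CFU/mL inoculum from a 4-week Löwenstein-Jensen culture spotted per well, incubated 2-3 weeks at 37°C. MIC is the lowest concentration with no visible growth. Repeated on a separate day; isoniazid was the reference.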

[2] = system: Mycolicibacterium smegmatis; assay: Antibacterial activity against Mycobacterium smegmatis MC2 155 measured after 48 hrs by agar dilution SPOTi assay; details: MC2 155, 48 h
Outline: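 SPOTi agar dilution on Middlebrook 7H10 without OADC. Cells were passaged in Middlebrook 7H9 and then spotted. Compounds were tested at 100, 50, 20, 10 and 5 mg/L, with kanamycin as positive control. Plates were incubated 48 h at 37°C. MIC was taken as the lowest concentration with no visible growth.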

SMILES: COc1ccc(C(=O)/C=C/c2ccc(Cl)cc2)cc1S(N)(=O)=O
- MIC (Staphylococcus aureus): > 57 µM
- GI50 (K562): 0.57 µM
- CC50 (K562): > 100 µM
- GI50 (MOLT-4): 2.93 µM
- LC50 (MOLT-4): > 100 µM
- GI50 (EKVX): 4.56 µM
- LC50 (concentration killing 50% of cells) (EKVX): 50.5 µM
- GI50 (NCI-H522): 1.93 µM
- CC50 (NCI-H522): 12.1 µM
- GI50 (COLO 205): 2.03 µM
- LC50 (concentration giving 50% net cell kill) (COLO 205): 17.4 µM
- GI50 (HCT-116): 1.36 µM
- LC50 (concentration killing 50% of cells present at start) (HCT-116): 5.36 µM
- GI50 (HCT-15): 2.14 µM
- LC50 (concentration killing 50% of cells) (HCT-15): 59.3 µM
- GI50 (HT-29): 3.26 µM
- LC50 (concentration giving 50% net cell kill) (HT-29): 84 µM
- GI50 (SW-620): 1.76 µM
- CC50 (SW-620): 8.45 µM
- GI50 (SF-539): 1.6 µM
- CC50 (SF-539): 6.82 µM
- GI50 (SNB-19): 3.1 µM
- LC50 (SNB-19): 33.4 µM
- GI50 (LOX IMVI): 1.28 µM
- LC50 (concentration giving 50% net cell kill) (LOX IMVI): 5.47 µM
- GI50 (Malme-3M): 5.89 µM
- LC50 (Malme-3M): 54.8 µM
- GI50 (MDA-MB-435): 4.34 µM
- LC50 (concentration killing 50% of cells present at time zero) (MDA-MB-435): 41.6 µM
- GI50 (SK-MEL-2): 12.4 µM
- CC50 (SK-MEL-2): 53.2 µM
- GI50 (SK-MEL-28): 3.24 µM
- CC50 (SK-MEL-28): 37.2 µM
- GI50 (SK-MEL-5): 5.69 µM
- CC50 (SK-MEL-5): 42.7 µM
- GI50 (UACC-257): 12.2 µM
- CC50 (UACC-257): 50.8 µM
- GI50 (786-0): 1.74 µM
- CC50 (786-0): 7.82 µM
- GI50 (SN12C): 2.72 µM
- LC50 (concentration giving 50% net cell kill) (SN12C): 31.5 µM
- GI50 (TK-10): 2.47 µM
- CC50 (TK-10): 27.5 µM
- GI50 (UO-31): 1.89 µM
- CC50 (UO-31): 22 µM
- GI50 (MDA-MB-231): 3.48 µM
- LC50 (MDA-MB-231): 40.1 µM
- GI50 (Hs-578T): 3.28 µM
- LC50 (Hs-578T): > 100 µM
- MIC [1]: 14 µM (≈ 4.93 µg/mL)
- MIC [2]: > 175 µM

SMILES: COc1ccc(C(=O)/C=C/c2ccc(Cl)cc2)cc1S(=O)(=O)Nc1c(N)nc(SC)[nH]c1=O
- MIC (Staphylococcus aureus): > 57 µM
- GI50 (K562): 2.77 µM
- CC50 (K562): > 100 µM
- GI50 (MOLT-4): 3.71 µM
- LC50 (MOLT-4): > 100 µM
- GI50 (EKVX): 3.94 µM
- LC50 (concentration killing 50% of cells) (EKVX): 80.3 µM
- GI50 (NCI-H522): 1.88 µM
- CC50 (NCI-H522): 8.83 µM
- GI50 (COLO 205): 1.76 µM
- LC50 (concentration giving 50% net cell kill) (COLO 205): 6.68 µM
- GI50 (HCT-116): 1.56 µM
- LC50 (concentration killing 50% of cells present at start) (HCT-116): 5.55 µM
- GI50 (HCT-15): 3.24 µM
- LC50 (concentration killing 50% of cells) (HCT-15): 83.9 µM
- GI50 (HT-29): 2.93 µM
- LC50 (concentration giving 50% net cell kill) (HT-29): 45.3 µM
- GI50 (SW-620): 1.58 µM
- CC50 (SW-620): 28.3 µM
- GI50 (SF-539): 2.1 µM
- CC50 (SF-539): 15.1 µM
- GI50 (SNB-19): 2.52 µM
- LC50 (SNB-19): 32.2 µM
- GI50 (LOX IMVI): 1.63 µM
- LC50 (concentration giving 50% net cell kill) (LOX IMVI): 6.34 µM
- GI50 (Malme-3M): 3.02 µM
- LC50 (Malme-3M): 41.8 µM
- GI50 (MDA-MB-435): 2.95 µM
- LC50 (concentration killing 50% of cells present at time zero) (MDA-MB-435): 48 µM
- GI50 (SK-MEL-2): 12.8 µM
- CC50 (SK-MEL-2): 61.1 µM
- GI50 (SK-MEL-28): 2.1 µM
- CC50 (SK-MEL-28): 17 µM
- GI50 (SK-MEL-5): 2.72 µM
- CC50 (SK-MEL-5): 32 µM
- GI50 (UACC-257): 8.27 µM
- CC50 (UACC-257): 50.1 µM
- GI50 (786-0): 1.95 µM
- CC50 (786-0): 8.74 µM
- GI50 (SN12C): 3.45 µM
- LC50 (concentration giving 50% net cell kill) (SN12C): 73.4 µM
- GI50 (TK-10): 2.98 µM
- CC50 (TK-10): 32.3 µM
- GI50 (UO-31): 1.89 µM
- CC50 (UO-31): 12.9 µM
- GI50 (MDA-MB-231): 3.42 µM
- LC50 (MDA-MB-231): 40.3 µM
- GI50 (Hs-578T): 3.56 µM
- LC50 (Hs-578T): > 100 µM
- MIC [1]: 20 µM (≈ 10.1 µg/mL)
- MIC [2]: > 175 µM
